The list is not random: actives were taken first. Their share in the collection is about 3.2%.
MLL AF4-AF9 inh: inhibitors of AF4 peptide binding to AF9, primary screen, biochemical, AlphaScreen, biotin-AF4 peptide, FLAG-AF9, single point. Protein AF-9 (Homo sapiens), P42568. inhibition, % at 10 µM. 350,000 compounds, 0.47% hits;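 active means every replicate reaching a set inhibition limit, whatever the replicate mean, cut at about 25% in these data; inconclusive means mean inhibition reaches that limit but some replicates miss it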
Target sequence (P42568 whole entry, looked up): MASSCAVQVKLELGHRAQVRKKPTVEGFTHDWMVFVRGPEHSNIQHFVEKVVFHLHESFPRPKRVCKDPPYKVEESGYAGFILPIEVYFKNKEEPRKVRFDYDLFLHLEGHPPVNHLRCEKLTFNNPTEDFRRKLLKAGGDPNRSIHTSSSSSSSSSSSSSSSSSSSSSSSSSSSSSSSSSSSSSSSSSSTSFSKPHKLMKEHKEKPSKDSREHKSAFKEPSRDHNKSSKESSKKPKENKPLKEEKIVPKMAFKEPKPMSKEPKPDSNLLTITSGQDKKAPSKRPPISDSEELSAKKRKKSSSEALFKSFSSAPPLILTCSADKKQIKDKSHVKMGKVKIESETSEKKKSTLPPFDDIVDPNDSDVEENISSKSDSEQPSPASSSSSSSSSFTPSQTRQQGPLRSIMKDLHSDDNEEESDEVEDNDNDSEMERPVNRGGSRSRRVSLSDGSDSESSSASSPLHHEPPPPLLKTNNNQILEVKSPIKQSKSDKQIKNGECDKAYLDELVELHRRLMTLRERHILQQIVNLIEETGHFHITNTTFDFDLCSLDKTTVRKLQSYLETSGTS
rRNA inh HTS: reduced GFP signal of wild-type E. coli, primary screen, bacterial rRNA inhibitor project, GFP/RFP fluorescence, OD600, single point; AID 720706, 2013; E. coli WT GFP vs humanized-ribosome RFP mutants, 24 h; active compounds read low; DMSO median 0, no signal -100; 350,000 compounds, 1.6% hits; GFP signal change (wild-type ribosome), % (test concentration not listed);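 active means significant combined selectivity score with lowered wild-type GFP, culture density cut under 30%, mutant RFP and density less affected; inactive means any of these conditions unmet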
PfHsp90 yeast 2: growth inhibition of PfHsp90-expressing yeast, primary screen, antimalarial PfHsp90 inhibitor project, S. cerevisiae, BacTiter-Glo luminescence, single point, set 2; BacTiter-Glo ATP, 48 h; yeast lacking PDR1 and PDR3 efflux regulators; inhibition, % at 9.4 µM; 310,000 compounds, 0.32% hits; AID 504621, 2011;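 active means every replicate shows inhibition above about 80%, whatever the replicate mean, limit read from the data; inconclusive means mean inhibition reaches the set limit but some replicate falls short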
DENV2 CPE: inhibitors of DENV2 cytopathic effect, primary screen, cell-based, plate reader, single concentration; 350,000 compounds, 1.7% hits; DENV2-infected cells, cytopathic effect rescue; CPE inhibition, % at 9.99 µM; AID 651640, 2012; in the data active means CPE inhibition above about 20%, passing the limit was not always enough; inconclusive means no clear call, values can overlap the other calls; tested in BHK-21 cells
S100A4 inh HTS: inhibitors of S100A4-myosin IIA peptide binding, primary screen, biochemical, fluorescence polarization, TAMRA-MyoIIA peptide | Protein S100-A4 (Homo sapiens), P26447 | inhibition, % at 10.7 µM | 360,000 compounds, 0.14% hits | AID 652163, 2013;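 active means mean inhibition of at least 70% across replicates, with every replicate also reaching that level; inconclusive means mean inhibition reaches 70% but some replicates fall short; inactive means mean inhibition below 70%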
Target sequence (P26447 whole entry, looked up): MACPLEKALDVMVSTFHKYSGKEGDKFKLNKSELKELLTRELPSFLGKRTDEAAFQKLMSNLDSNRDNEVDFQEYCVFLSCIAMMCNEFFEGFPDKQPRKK
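Material: human S100A4 monomer with TAMRA-labelled myosin IIA peptide; buffer or medium: HEPES pH 7.2 with CaCl2, KCl, NaCl, DTT, Triton; compound dosing: one concentration per compound; schedule: 5 min incubation before reading; benchmarks: neutral control DMSO, positive control TFP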
Cneo AK release: Cryptococcus neoformans cell lysis inducers, primary screen, AK release luminescence, single concentration; C. neoformans lysis, adenylate kinase release luminescence, 4 h; normalised: neutral wells 0, clomiphene wells 100; lysis activity, % at 15 µM; 360,000 compounds, 0.2% hits;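 active means mean lysis activity across replicates of at least 80%, whatever share of replicates individually reach that level; inactive means mean lysis activity below 80%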
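Material: C. neoformans cells | Amount: Yeast cell density of 5 × 10^6 cells/mL | Medium: Fresh YPD growth medium | Dosing: Single dose | Times: Static 4 h at 37 °C with compound, 1 h detection | Detection: AK luminescence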
Of the large screens only hits and unclear results are named; the others gave an inactive call; ! = not active in a repeat.

C[C@@H]1CCCCO[C@@H](CN(C)S(=O)(=O)c2cn(C)cn2)[C@H](C)CN([C@@H](C)CO)C(=O)c2cc(NS(=O)(=O)c3ccc(Cl)cc3)ccc2O1	DENV2 CPE 28 (no result: PfHsp90 yeast 2)
COc1ccc(C2c3ccc4ccccc4c3Oc3ncn(CCCO)c(=N)c32)cc1OC (stereo not drawn)	rRNA inh HTS -20 (no result: MLL AF4-AF9 inh, Cneo AK release)
Cc1ccc(NC2CCCN(C(=O)c3ccoc3C)C2)cc1C (stereo not drawn)	DENV2 CPE 28
Cc1ccccc1NC(=S)N(Cc1cccs1)C1CCCC1	rRNA inh HTS -24
NC(=O)c1ccc(Nc2nnc(-c3ccc(O)cc3)c3ccccc23)cc1	rRNA inh HTS -23 (no result: DENV2 CPE, Cneo AK release)
O=C(Nc1cc(Cl)ccc1-n1cncn1)c1ccc([N+](=O)[O-])o1	rRNA inh HTS -21 (no result: PfHsp90 yeast 2)
COc1cccc(CNC(=O)C[C@@H]2C=C[C@@H](NC(C)=O)[C@@H](CO)O2)c1	none (no result: PfHsp90 yeast 2)
CO[C@@H]1CN(C)C(=O)c2ccc(NS(C)(=O)=O)cc2OC[C@H](C)N(Cc2cncnc2)C[C@H]1C	none (no result: PfHsp90 yeast 2)
C[C@@H]1CC=CC[C@@H](c2cccc(Cl)c2)NC(=O)[C@@H](C)N(C)C(=O)c2ccccc2O1 (mixture of isomers)	none (no result: MLL AF4-AF9 inh, PfHsp90 yeast 2, DENV2 CPE, S100A4 inh HTS, Cneo AK release)
CCCC(=O)Nc1ccc2nn(-c3ccc(OC)cc3)nc2c1	DENV2 CPE 26
Cc1noc(C)c1NC(=O)Nc1ccc2c(c1)C(=O)N([C@H](C)CO)C[C@H](C)[C@@H](CN(C)Cc1ccccc1)O2	DENV2 CPE 23 (no result: PfHsp90 yeast 2)
CC(C)(C)c1ccc(C(=O)NCCC(=O)NC2=NCCS2)cc1	MLL AF4-AF9 inh 29
CN(C[C@H](Cc1ccccc1)N(C[C@@H](CC1CCCCC1)N(CCc1ccccc1)N=O)N=O)N=O	DENV2 CPE 57.1 (no result: MLL AF4-AF9 inh)
CO[C@H]1CC[C@H]2CCN(C)C(=O)[C@@H](C)[C@H](OC)CN(C)C(=O)c3cc(C#N)ccc3OC[C@H]1O2	S100A4 inh HTS 97.9 (no result: PfHsp90 yeast 2)
CC(C)N=C(N)N=C(N)Nc1ccc(Cl)cc1	none
CCO[C@H]1OC(C(=O)N2CCN(Cc3ccc4c(c3)OCO4)CC2)=C[C@@H](c2ccc3c(c2)OCO3)[C@@H]1CCCO	rRNA inh HTS -22
CCOc1ccc(/C=N/n2nnnc2N)cc1OCC	DENV2 CPE 27
Cc1ccc(S(=O)(=O)Nc2ccc3c(c2)C(=O)N([C@@H](C)CO)C[C@@H](C)[C@@H](CN(C)CC2CC2)OCCCC[C@@H](C)O3)cc1	DENV2 CPE 63! (no result: PfHsp90 yeast 2)
CCN1C(=O)[C@@H]2[C@@H]3CN(S(=O)(=O)c4ccc(C)cc4)[C@@H](c4ccccc4F)[C@@H]3C(=O)C[C@@H]2C1=O	DENV2 CPE 21 (no result: PfHsp90 yeast 2)
Cc1ccc(-c2nc(N=Nc3ccc(O)cc3)n[nH]2)cc1	none (no result: MLL AF4-AF9 inh, rRNA inh HTS, DENV2 CPE, S100A4 inh HTS, Cneo AK release)
CCC(=O)N1CC2(C1)CN(S(C)(=O)=O)[C@@H](CO)c1[nH]c3cc(OC)ccc3c12	none (no result: PfHsp90 yeast 2, Cneo AK release)
COc1ccccc1S(=O)(=O)N[C@@H]1CC[C@H](CC(=O)N2CCCCC2)O[C@H]1CO	S100A4 inh HTS inconclusive (no result: PfHsp90 yeast 2)
CC(C)C#Cc1ccc([C@@H]2[C@H](CO)N3CCCCN(S(=O)(=O)Cc4ccccc4)C[C@@H]23)cc1	rRNA inh HTS -42 (no result: PfHsp90 yeast 2)
CCC(=O)Nc1ccc2c(c1)C(=O)N(C)[C@@H]1CC[C@H](CC(=O)N[C@@H](C)c3ccccc3)O[C@@H]1CO2	DENV2 CPE 139 (no result: PfHsp90 yeast 2)
N#C[C@H]1[C@@H](c2ccccc2C2=CCCCC2)[C@@H](CO)N1C(=O)NC1CCCCC1	DENV2 CPE inconclusive (no result: PfHsp90 yeast 2, Cneo AK release)
COc1cccc(/C=N/NC(=S)Nc2cccc(S(=O)(=O)N(C)C)c2)c1	rRNA inh HTS -18
COc1ccc2c3c([nH]c2c1)[C@@H](CO)N(C(=O)NC(C)C)CC31CN(C(=O)NC(C)C)C1	DENV2 CPE 47 (no result: PfHsp90 yeast 2, Cneo AK release)
CCOC(=O)[C@]12CCCC=C1N(Cc1ccco1)C(=O)[C@H](CC(=O)N1CCC(c3ccccc3)CC1)C2	DENV2 CPE 38 (no result: PfHsp90 yeast 2, Cneo AK release)
CCOC(=O)CN(C(=O)CSc1nnc(CNc2ccc(C)cc2C)n1CC)c1ccccc1	none (no result: MLL AF4-AF9 inh, rRNA inh HTS, PfHsp90 yeast 2, DENV2 CPE, S100A4 inh HTS)
Cc1ccc(S(=O)(=O)Nc2ccc3c(c2)CC(=O)N([C@@H](C)CO)C[C@H](C)[C@@H](CN(C)C(=O)Nc2cccc4ccccc24)O3)cc1	DENV2 CPE 33 (no result: PfHsp90 yeast 2)
C=CCNc1nc(C(=O)OCC(=O)Nc2ccccc2C(F)(F)F)cs1	none
CO[C@H]1CN(C)C(=O)c2ccc(NC(C)=O)cc2OC[C@@H](C)N(C(=O)c2ccncc2)C[C@H]1C	none (no result: PfHsp90 yeast 2)
Cc1ccc(S(=O)(=O)Nc2ccc3c(c2)CC(=O)N([C@H](C)CO)C[C@@H](C)[C@@H](CN(C)C(=O)Nc2cccc4ccccc24)O3)cc1	none (no result: PfHsp90 yeast 2)
Cc1ccc(/C=C/C(=O)c2ccccc2)cc1	none (no result: MLL AF4-AF9 inh, rRNA inh HTS, PfHsp90 yeast 2, DENV2 CPE, S100A4 inh HTS)
Cc1nc(N(C)C)c2sc(=S)n(-c3ccccc3)c2n1	none (no result: DENV2 CPE)
O=S(=O)(O)c1ccc(N=Nc2ccccc2)cc1	none
CCOC(=O)N1CCN(C2=C(NS(=O)(=O)c3ccccc3)C(=O)c3ccccc3C2=O)CC1	MLL AF4-AF9 inh 26
Cc1ccc(SC2=C[C@@]3(O)CC[C@@H](O)[C@@](Sc4ccc(C)cc4)(C2=O)[C@H]3O)cc1	rRNA inh HTS -25, DENV2 CPE inconclusive (no result: PfHsp90 yeast 2, Cneo AK release)
O=C(O)CC/C(=C\c1ccc(N2CCOCC2)c([N+](=O)[O-])c1)c1nc2ccccc2s1	none (no result: Cneo AK release)
CCCCC(=O)NC(c1ccccc1Cl)c1ccc2cccnc2c1O (stereo not drawn)	none
Cc1ccn2cc(-c3cccc(S(=O)(=O)N4CCCCC4)c3)nc2c1	rRNA inh HTS -44
C[C@H](CO)N1C[C@H](C)[C@@H](CN(C)C(=O)CCCN(C)C)OCCCC[C@H](C)Oc2ccc(NC(=O)Nc3ccccc3)cc2C1=O	none (no result: PfHsp90 yeast 2)
CCN1CCN(c2cc(N3CCN(C(=O)c4ccco4)CC3)c3c4c(onc24)-c2ccccc2C3=O)CC1	none (no result: MLL AF4-AF9 inh, rRNA inh HTS, DENV2 CPE, S100A4 inh HTS)
C[C@H](CO)N1C[C@H](C)[C@@H](CN(C)C(=O)C2CCCCC2)OCCCC[C@H](C)Oc2ccc(NC(=O)NC3CCCCC3)cc2C1=O	none (no result: PfHsp90 yeast 2)
O=C(CN1CCOCC1)NCC[C@H]1CC[C@@H](NS(=O)(=O)c2ccc(F)cc2)[C@@H](CO)O1	none (no result: PfHsp90 yeast 2)
Cc1ccc(S(=O)(=O)N/N=C\c2cn(CC(N)=O)c3ccccc23)cc1C	rRNA inh HTS -22.8
